Assay results as given in ChEMBL document CHEMBL3792377, “Synthesis and characterization of a series of chiral alkoxymethyl morpholine analogs as dopamine receptor 4 (D4R) antagonists” (Bioorg Med Chem Lett, 2016).

What was measured:
[1] = tested on: Plasma; assay: Fraction unbound in rat plasma by equilibrium dialysis method; type: ADME, cell-free
[2] = target: T1, D(4) dopamine receptor (Homo sapiens, UniProt P21917); assay: Displacement of [3H]-Spiperone from human recombinant dopamine D4 receptor expressed in CHOK1 cells; type: cell-based, CHO-K1
T1 sequence (P21917 whole entry): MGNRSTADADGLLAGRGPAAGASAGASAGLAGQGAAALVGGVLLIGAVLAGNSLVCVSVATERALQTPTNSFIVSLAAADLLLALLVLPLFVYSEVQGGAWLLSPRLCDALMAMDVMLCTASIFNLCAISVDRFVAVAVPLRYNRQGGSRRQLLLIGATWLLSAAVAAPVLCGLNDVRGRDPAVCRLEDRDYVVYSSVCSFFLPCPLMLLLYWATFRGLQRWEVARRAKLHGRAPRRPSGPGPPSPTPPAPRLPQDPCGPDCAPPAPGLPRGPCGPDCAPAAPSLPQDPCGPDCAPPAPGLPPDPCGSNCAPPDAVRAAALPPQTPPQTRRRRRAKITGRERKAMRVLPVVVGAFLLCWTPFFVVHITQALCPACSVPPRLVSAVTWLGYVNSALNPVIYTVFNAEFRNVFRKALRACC
Procedure, shortened: (§1)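 Radioligand binding at human D4 receptor using [3H]-spiperone, run as a contract assay in duplicate. IC50 and Ki were derived from concentration–response data. Single-point values are % inhibition of specific binding at 10 µM test compound.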

[3] = Fraction unbound in human plasma by equilibrium dialysis method; type: ADME, cell-free
[4] = target: T2, D(2) dopamine receptor (Homo sapiens, UniProt P14416); assay: Displacement of [3H]-Spiperone from human recombinant dopamine D2L receptor expressed in CHO cells at 10 uM relative to control; type: cell-based
Procedure, shortened: (§2)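 Off-target dopamine receptor radioligand binding (D1, D2L, D2S, D3, D5), run as a contract assay. Test compound at a single concentration of 10 µM, reported as % inhibition of specific binding, measured in duplicate.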

[5] = target: D(3) dopamine receptor (Homo sapiens, UniProt P35462); assay: Displacement of [3H]-Spiperone from human recombinant dopamine D3 receptor expressed in CHO cells at 10 uM relative to control; type: cell-based; procedure, shortened: as §2
[6] = target: D(1A) dopamine receptor (Homo sapiens, UniProt P21728); assay: Displacement of [3H]-SCH-23390 from human recombinant dopamine D1 receptor expressed in CHO cells at 10 uM relative to control; type: cell-based; procedure, shortened: as §2
[7] = target: T2, D(2) dopamine receptor; assay: Displacement of [3H]-Spiperone from human recombinant dopamine D2S receptor expressed in CHO cells at 10 uM relative to control; type: cell-based; procedure, shortened: as §2
[8] = target: D(1B) dopamine receptor (Homo sapiens, UniProt P21918); assay: Displacement of [3H]-SCH-23390 from human recombinant dopamine D5 receptor expressed in CHO cells at 10 uM relative to control; type: cell-based; procedure, shortened: as §2
[9] = Drug uptake in rat brain at 0.25 mg/kg, iv administered through cassette dosing at 0.25 hrs; type: ADME, organism-based; settings: read-out: Drug uptake
[10] = Ratio of drug level in brain to plasma in rat at 0.25 mg/kg, iv administered through cassette dosing at 0.25 hrs; type: ADME, organism-based
[11] = Plasma concentration in rat at 0.25 mg/kg, iv administered through cassette dosing at 0.25 hrs; type: ADME, organism-based
[12] = target: T3, D(4) dopamine receptor (Homo sapiens) (UniProt P21917); assay: Displacement of [3H]-Spiperone from human recombinant dopamine D4 receptor expressed in CHOK1 cells at 10 uM relative to control; type: cell-based; settings: CHO-K1; procedure, shortened: as §1
T3 sequence (whole entry): T1 sequence (P21917 whole entry)

T2 sequence (P14416 whole entry): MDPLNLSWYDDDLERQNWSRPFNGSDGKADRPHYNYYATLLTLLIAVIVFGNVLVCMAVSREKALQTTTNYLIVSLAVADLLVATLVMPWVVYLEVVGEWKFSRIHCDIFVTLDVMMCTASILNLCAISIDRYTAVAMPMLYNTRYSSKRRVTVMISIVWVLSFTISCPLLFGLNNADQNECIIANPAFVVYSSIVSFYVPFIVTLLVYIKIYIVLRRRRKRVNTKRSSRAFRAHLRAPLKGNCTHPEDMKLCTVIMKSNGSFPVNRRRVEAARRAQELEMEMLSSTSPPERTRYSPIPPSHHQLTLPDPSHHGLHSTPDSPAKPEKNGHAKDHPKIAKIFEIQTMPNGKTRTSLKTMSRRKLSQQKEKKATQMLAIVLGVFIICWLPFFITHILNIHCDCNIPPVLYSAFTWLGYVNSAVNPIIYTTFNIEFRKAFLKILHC
Chain of D(3) dopamine receptor (P35462 whole entry): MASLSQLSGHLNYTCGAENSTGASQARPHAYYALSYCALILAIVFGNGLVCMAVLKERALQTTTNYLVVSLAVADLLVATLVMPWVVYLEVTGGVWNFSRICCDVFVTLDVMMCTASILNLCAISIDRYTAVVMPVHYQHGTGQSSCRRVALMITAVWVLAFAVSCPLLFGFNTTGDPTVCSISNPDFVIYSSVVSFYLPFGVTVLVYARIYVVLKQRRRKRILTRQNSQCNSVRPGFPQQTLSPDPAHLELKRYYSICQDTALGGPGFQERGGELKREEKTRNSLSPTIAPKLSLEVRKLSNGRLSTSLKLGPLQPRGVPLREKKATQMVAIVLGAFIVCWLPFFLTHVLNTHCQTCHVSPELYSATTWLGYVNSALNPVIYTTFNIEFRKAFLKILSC
Chain of D(1A) dopamine receptor (P21728 whole entry): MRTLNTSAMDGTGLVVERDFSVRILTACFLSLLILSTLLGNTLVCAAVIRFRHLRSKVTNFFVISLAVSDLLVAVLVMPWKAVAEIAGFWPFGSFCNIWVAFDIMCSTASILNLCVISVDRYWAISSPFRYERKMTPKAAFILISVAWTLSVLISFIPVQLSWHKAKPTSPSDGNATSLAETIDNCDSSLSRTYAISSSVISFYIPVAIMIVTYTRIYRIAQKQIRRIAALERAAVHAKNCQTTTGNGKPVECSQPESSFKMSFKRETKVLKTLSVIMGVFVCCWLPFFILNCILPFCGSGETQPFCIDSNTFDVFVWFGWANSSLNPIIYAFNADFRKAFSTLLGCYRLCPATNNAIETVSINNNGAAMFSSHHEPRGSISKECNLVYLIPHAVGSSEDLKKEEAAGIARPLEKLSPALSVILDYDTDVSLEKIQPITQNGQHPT
Chain of D(1B) dopamine receptor (P21918 whole entry): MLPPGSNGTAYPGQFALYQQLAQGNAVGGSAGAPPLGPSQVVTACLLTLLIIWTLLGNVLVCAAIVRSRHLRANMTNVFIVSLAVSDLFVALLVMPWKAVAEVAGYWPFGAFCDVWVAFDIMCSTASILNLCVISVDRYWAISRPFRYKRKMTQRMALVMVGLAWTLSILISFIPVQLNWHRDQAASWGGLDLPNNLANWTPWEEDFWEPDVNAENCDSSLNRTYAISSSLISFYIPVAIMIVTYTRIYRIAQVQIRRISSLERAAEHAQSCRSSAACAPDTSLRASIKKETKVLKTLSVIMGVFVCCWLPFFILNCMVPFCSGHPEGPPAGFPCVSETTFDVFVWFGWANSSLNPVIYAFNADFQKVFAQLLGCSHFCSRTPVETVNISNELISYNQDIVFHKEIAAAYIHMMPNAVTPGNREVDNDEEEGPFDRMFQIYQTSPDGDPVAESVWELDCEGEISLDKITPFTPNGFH

Row | Structure (SMILES) | IC50 [2] [nM] | Ki [2] [nM] | other results
1 | Fc1ccc(OC[C@@H]2CN(Cc3ccc(Cl)cc3)CCO2)cc1 | 38 | 10.4 | inhibition [4]: 83%; inhibition [5]: 51%; inhibition [6]: < 50%; inhibition [7]: 79%; inhibition [8]: < 50%
2 | Clc1ccc2c(CN3CCO[C@H](COc4ccccc4)C3)c[nH]c2c1 | 8 | 2.2 | Fu [1]: 0.01; inhibition [4]: 94%; concentration at 0.25 h [9]: 246 ng/g; Kp [10]: 3.29; inhibition [5]: 70%; concentration at 0.25 h [11]: 74.8 ng/mL; inhibition [6]: < 50%; inhibition [7]: 93%; inhibition [8]: < 50%; Fu [3]: 0.006
3 | c1ccc(OC[C@@H]2CN(Cc3ccc4ccccc4c3)CCO2)cc1 | 64 | 17.8 | –
4 | COc1ccc(CN2CCO[C@H](COc3ccccc3)C2)cc1 | 160 | 44 | –
5 | COc1ccc(CN2CCO[C@H](COc3ccccn3)C2)cc1Cl | – | – | inhibition [12]: 37%
6 | COc1ccc(CN2CCO[C@H](COc3ccc(F)cc3)C2)cc1 | 47 | 13.1 | inhibition [4]: 88%; inhibition [5]: 76%; inhibition [6]: < 50%; inhibition [7]: 82%; inhibition [8]: < 50%
7 | COc1cc(CN2CCO[C@H](COc3ccccc3)C2)ccc1F | 42 | 11.6 | –
8 | COc1ccc(CN2CCO[C@H](COc3ccccn3)C2)cc1 | – | – | inhibition [12]: 57%
9 | Fc1ccc(CN2CCO[C@H](COc3ccccc3)C2)cc1C(F)(F)F | 320 | 89 | –
10 | Clc1ccc2[nH]cc(CN3CCO[C@H](COc4ccccc4)C3)c2c1 | 130 | 37 | –
11 | COc1ccc(CN2CCO[C@H](COc3cccc(F)n3)C2)cc1Cl | 260 | 73 | –
12 | c1ccc(OC[C@@H]2CN(Cc3n[nH]c4ccccc34)CCO2)cc1 | 65 | 18.1 | inhibition [7]: < 50%
13 | COc1ccc(CN2CCO[C@H](COc3cncnc3)C2)cc1 | – | – | inhibition [12]: -4%
14 | c1ccc(OC[C@@H]2CN(Cc3ccc4ccccc4n3)CCO2)cc1 | 1110 | 310 | –
15 | Fc1ccc2c(CN3CCO[C@H](COc4ccccc4)C3)c[nH]c2c1 | 18.9 | 5.2 | Fu [1]: 0.047; inhibition [4]: 78%; inhibition [5]: < 50%; inhibition [6]: < 50%; inhibition [7]: 76%; inhibition [8]: < 50%; Fu [3]: 0.017
16 | COc1ccc(CN2CCO[C@H](COc3cccc(C#N)c3)C2)cc1Cl | 130 | 36 | –
17 | COc1ccc(CN2CCO[C@H](COc3cccc(F)c3)C2)cc1Cl | 39 | 10.8 | Fu [1]: 0.013; inhibition [7]: < 50%; Fu [3]: 0.006
18 | COc1ccc(CN2CCO[C@@H](COc3ccccc3)C2)cc1Cl | – | – | inhibition [12]: 35%
19 | COc1ccc(CN2CCO[C@H](COc3ncccn3)C2)cc1 | – | – | inhibition [12]: 8%

Row | Structure (SMILES) | IC50 [2] [nM] | Ki [2] [nM] | other results
20 | Cn1ncc2cc(CN3CCO[C@H](COc4ccccc4)C3)ccc21 | 170 | 47 | Fu [1]: 0.074; concentration at 0.25 h [9]: 83.1 ng/g; Kp [10]: 2.23; concentration at 0.25 h [11]: 37.3 ng/mL; Fu [3]: 0.039
21 | FC(F)(F)Oc1ccc(CN2CCO[C@H](COc3ccccc3)C2)cc1 | 180 | 51 | –
22 | Fc1ccc(CN2CCO[C@H](COc3ccccc3)C2)cc1Cl | 62 | 170 | –
23 | COc1ccc(CN2CCO[C@H](COc3ccccc3)C2)cc1OC | 150 | 43 | –
24 | COc1ccc2[nH]cc(CN3CCO[C@H](COc4ccccc4)C3)c2c1 | 460 | 130 | –
25 | COc1cc(CN2CCO[C@H](COc3cccc(F)n3)C2)ccc1Cl | – | – | inhibition [12]: -3%
26 | Fc1cccc(OC[C@@H]2CN(Cc3ccc(Cl)cc3)CCO2)n1 | 460 | 130 | –
27 | Fc1cc(CN2CCO[C@H](COc3ccccc3)C2)ccc1C(F)(F)F | 58 | 16.2 | Fu [1]: 0.007; Fu [3]: 0.002
28 | Fc1cccc2[nH]cc(CN3CCO[C@H](COc4ccccc4)C3)c12 | 3830 | 1060 | –
29 | Clc1ccc(CN2CCO[C@H](COc3ncccn3)C2)cc1 | – | – | inhibition [12]: 31%
30 | FC1(F)Oc2ccc(CN3CCO[C@H](COc4ccccc4)C3)cc2O1 | 260 | 72 | –
31 | COc1cc(CN2CCO[C@H](COc3ccccn3)C2)ccc1Cl | – | – | inhibition [12]: 34%
32 | CSc1ccc(CN2CCO[C@H](COc3ccccc3)C2)cc1 | 58 | 16.1 | –
33 | COc1ccc2c(CN3CCO[C@H](COc4ccccc4)C3)c[nH]c2c1 | 19.5 | 5.4 | Fu [1]: 0.075; inhibition [4]: 87%; inhibition [5]: 70%; inhibition [6]: < 50%; inhibition [7]: 82%; inhibition [8]: < 50%; Fu [3]: 0.037
34 | Clc1ccc(CN2CCO[C@H](COc3cncnc3)C2)cc1 | – | – | inhibition [12]: 76%
35 | COc1ccc(CN2CCO[C@H](COc3ccccc3)C2)cc1Cl | 38 | 10.4 | Fu [1]: 0.019; inhibition [7]: < 50%; Fu [3]: 0.01
36 | COc1ccc(CN2CCO[C@H](COc3cccc(F)c3)C2)cc1 | 92 | 26 | –
37 | c1ccc(OC[C@@H]2CN(Cc3cn4ccccc4n3)CCO2)cc1 | 590 | 160 | Fu [1]: 0.215; Fu [3]: 0.057
38 | COc1ccc(CN2CCO[C@H](COc3ccc(OC)cc3)C2)cc1 | 380 | 110 | –

Further lines, with some results ahead:

Row | IC50 [2] [nM] | Ki [2] [nM] | Structure (SMILES) | other results
39 | 100 | 29 | Clc1ccc(CN2CCO[C@H](COc3cccc(Cl)n3)C2)cc1 | Fu [1]: 0.008; Fu [3]: 0.004
40 | 58 | 15.9 | c1ccc(OC[C@@H]2CN(Cc3ccc4[nH]ccc4c3)CCO2)cc1 | Fu [1]: 0.069; inhibition [4]: 64%; inhibition [5]: < 50%; inhibition [6]: < 50%; inhibition [7]: 64%; inhibition [8]: < 50%; Fu [3]: 0.035
41 | 69 | 19.1 | Fc1cc(CN2CCO[C@H](COc3ccccc3)C2)ccc1Cl | Fu [1]: 0.012; Fu [3]: 0.006
42 | 42 | 11.6 | COc1cc(CN2CCO[C@H](COc3ccccc3)C2)ccc1Cl | Fu [1]: 0.025; inhibition [4]: 52%; inhibition [5]: < 50%; inhibition [6]: < 50%; inhibition [7]: 60%; inhibition [8]: < 50%; Fu [3]: 0.01
43 | 97 | 27 | Clc1ccc(CN2CCO[C@H](COc3ccccc3)C2)cc1Cl | Fu [1]: 0.006; Fu [3]: 0.002
44 | 530 | 150 | Fc1ccc(CN2CCO[C@H](COc3ccccc3)C2)cc1F | –
45 | 130 | 37 | c1ccc(OC[C@@H]2CN(Cc3cccc4cc[nH]c34)CCO2)cc1 | –
46 | 150 | 42 | COc1ccc(OC[C@@H]2CN(Cc3ccc(Cl)cc3)CCO2)cc1 | –
47 | 45 | 12.3 | Cc1ccc(CN2CCO[C@H](COc3ccccc3)C2)cc1C | inhibition [7]: < 50%
48 | 2630 | 730 | Clc1ccc(CN2CCO[C@H](COc3ccccn3)C2)cc1 | –
49 | 210 | 59 | COc1ccc(CN2CCO[C@H](COc3cccnc3)C2)cc1 | –
50 | 150 | 42 | Clc1ccc(CN2CCO[C@H](COc3ccccc3)C2)cc1 | Fu [1]: 0.007; concentration at 0.25 h [9]: 197 ng/g; Kp [10]: 4.62; concentration at 0.25 h [11]: 42.5 ng/mL; Fu [3]: 0.007
51 | 100 | 28 | COc1cc(CN2CCO[C@H](COc3cccc(C#N)c3)C2)ccc1Cl | –
52 | 37 | 10.1 | COc1cc(CN2CCO[C@H](COc3cccc(F)c3)C2)ccc1Cl | Fu [1]: 0.014; inhibition [7]: < 50%; Fu [3]: 0.011
53 | 103 | 47 | Clc1ccc(CN2CCO[C@H](COc3cccnc3)C2)cc1 | –
54 | 130 | 36 | COc1cccc(OC[C@@H]2CN(Cc3ccc(Cl)cc3)CCO2)c1 | –
55 | 130 | 35 | c1ccc(OC[C@@H]2CN(Cc3ncn4ccccc34)CCO2)cc1 | inhibition [7]: < 50%
56 | 76 | 21 | Fc1ccc2c(CN3CCO[C@H](COc4cccc(F)n4)C3)c[nH]c2c1 | Fu [1]: 0.015; inhibition [7]: < 50%; Fu [3]: 0.009
